Laboratory results taken from ChEMBL document CHEMBL4354843, “Structure-Based Design of a Potent and Selective Covalent Inhibitor for SRC Kinase That Targets a P-Loop Cysteine” (J Med Chem, 2020).
Activity calls are given as the source filed them. The calls are words filed in the database; no cut-off is given here.

Legend:
[1] = molecular target: Homeodomain-interacting protein kinase 2 (Homo sapiens) (UniProt Q9H2X6); assay: Binding affinity to wild-type human partial length HIPK2 (M153 to S564 residues) expressed in mammalian expression system assessed as residual binding level at 1 uM by Kinomescan method relative to control
Homeodomain-interacting protein kinase 2 (Homo sapiens), sequence (Q9H2X6 whole entry, looked up, the tested form may be a part): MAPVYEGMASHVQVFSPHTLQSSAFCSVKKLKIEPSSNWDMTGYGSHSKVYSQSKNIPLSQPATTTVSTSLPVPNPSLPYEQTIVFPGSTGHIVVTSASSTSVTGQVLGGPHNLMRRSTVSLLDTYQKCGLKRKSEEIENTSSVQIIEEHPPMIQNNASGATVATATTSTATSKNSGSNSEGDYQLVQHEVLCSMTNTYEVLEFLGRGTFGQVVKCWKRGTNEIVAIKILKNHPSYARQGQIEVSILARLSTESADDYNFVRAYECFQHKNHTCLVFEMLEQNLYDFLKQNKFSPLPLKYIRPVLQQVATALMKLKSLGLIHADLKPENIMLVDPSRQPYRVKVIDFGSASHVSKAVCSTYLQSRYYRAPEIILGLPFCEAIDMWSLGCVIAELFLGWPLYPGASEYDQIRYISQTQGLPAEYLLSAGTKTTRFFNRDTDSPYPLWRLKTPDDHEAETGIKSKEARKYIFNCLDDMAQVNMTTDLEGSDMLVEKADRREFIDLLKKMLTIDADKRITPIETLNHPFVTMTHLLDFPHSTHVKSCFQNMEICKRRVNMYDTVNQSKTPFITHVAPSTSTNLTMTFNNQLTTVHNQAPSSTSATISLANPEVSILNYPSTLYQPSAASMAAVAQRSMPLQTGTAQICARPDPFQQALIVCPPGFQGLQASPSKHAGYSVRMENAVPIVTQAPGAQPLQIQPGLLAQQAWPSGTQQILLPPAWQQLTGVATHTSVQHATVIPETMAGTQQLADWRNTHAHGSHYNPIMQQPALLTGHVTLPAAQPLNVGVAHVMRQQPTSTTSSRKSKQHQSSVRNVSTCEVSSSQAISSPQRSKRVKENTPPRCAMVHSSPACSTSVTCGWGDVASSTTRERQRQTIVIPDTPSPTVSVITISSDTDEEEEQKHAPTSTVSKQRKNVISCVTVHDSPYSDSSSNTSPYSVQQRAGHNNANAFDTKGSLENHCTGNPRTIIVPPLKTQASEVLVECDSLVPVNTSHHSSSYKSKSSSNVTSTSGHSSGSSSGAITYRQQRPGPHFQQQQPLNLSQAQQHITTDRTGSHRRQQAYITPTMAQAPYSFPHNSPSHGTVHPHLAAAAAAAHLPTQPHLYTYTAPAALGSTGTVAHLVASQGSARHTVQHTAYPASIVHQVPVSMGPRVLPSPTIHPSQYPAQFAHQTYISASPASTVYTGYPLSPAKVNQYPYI

[2] = molecular target: Serine/threonine-protein kinase SIK2 (Homo sapiens) (UniProt Q9H0K1); assay: Binding affinity to wild-type human full length SIK2 (M1 to N926 residues) expressed in bacterial expression system assessed as residual binding level at 1 uM by Kinomescan method relative to control
Method in brief: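 Active site-directed binding assay (KinomeScan) run across a 468-kinase panel, with the test compound at 1 μM. The read-out is the remaining kinase signal in the presence of compound, expressed as a percentage of the DMSO control. Scores above 35% were taken as weak binding and were not reported.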

[3] = molecular target: Serine/threonine-protein kinase Nek2 (Homo sapiens) (UniProt P51955); assay: Binding affinity to wild-type human partial length NEK2 (M1 to K309 residues) expressed in bacterial expression system assessed as residual binding level at 1 uM by Kinomescan method relative to control
[4] = molecular target: Death-associated protein kinase 3 (Homo sapiens) (UniProt O43293); assay: Binding affinity to wild-type human partial length DAPK3 (M1 to A277 residues) expressed in bacterial expression system assessed as residual binding level at 1 uM by Kinomescan method relative to control
Death-associated protein kinase 3 (Homo sapiens), sequence (O43293 whole entry, looked up, the tested form may be a part): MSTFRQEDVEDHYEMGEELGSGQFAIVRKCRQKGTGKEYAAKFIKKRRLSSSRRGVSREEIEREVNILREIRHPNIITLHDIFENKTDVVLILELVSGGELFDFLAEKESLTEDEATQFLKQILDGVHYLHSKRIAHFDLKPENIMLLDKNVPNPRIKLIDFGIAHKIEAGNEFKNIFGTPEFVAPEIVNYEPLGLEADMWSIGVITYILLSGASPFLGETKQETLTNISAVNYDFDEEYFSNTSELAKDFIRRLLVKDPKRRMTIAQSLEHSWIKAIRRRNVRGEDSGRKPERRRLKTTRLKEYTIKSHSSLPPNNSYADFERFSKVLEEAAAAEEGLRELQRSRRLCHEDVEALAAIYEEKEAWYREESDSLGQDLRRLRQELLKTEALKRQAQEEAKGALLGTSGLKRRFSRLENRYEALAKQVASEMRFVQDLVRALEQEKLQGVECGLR

HCC827 = assay: Antiproliferative activity against human HCC827 cells assessed as reduction in cell viability incubated for 72 hrs by cell-titer glo assay relative to control; assay type: functional
Method in brief: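 Cells seeded at 2000 cells/well, dosed next day with a range of concentrations (DMSO 0.2% as control), 72 h exposure, viability read by CellTiter-Glo luminescence. Dose–response curves and GR values derived with the online GR calculator. Two independent experiments, each in technical triplicate.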

[5] = test system: Phosphatidylinositol 4,5-bisphosphate 3-kinase catalytic subunit alpha isoform (Homo sapiens), P42336 [C420R]; assay: Binding affinity to human partial length PIK3CA C420R mutant (R108 to N1068 residues) expressed in mammalian expression system assessed as residual binding level at 1 uM by Kinomescan method relative to control
Method in brief: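 KinomeScan active site-directed competition binding panel (468 kinases), compound tested at 1 μM. Result expressed as remaining kinase signal versus DMSO control (percent of control).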

[6] = molecular target: Epidermal growth factor receptor (Homo sapiens) (UniProt P00533); assay: Binding affinity to wild-type human partial length EGFR (R669 to V1011 residues) expressed in bacterial expression system assessed as residual binding level at 1 uM by Kinomescan method relative to control
[7] = molecular target: Interleukin-1 receptor-associated kinase 3 (Homo sapiens) (UniProt Q9Y616); assay: Binding affinity to wild-type human partial length IRAK3 (V147 to E596 residues) expressed in bacterial expression system assessed as residual binding level at 1 uM by Kinomescan method relative to control
Interleukin-1 receptor-associated kinase 3 (Homo sapiens), sequence (Q9Y616 whole entry, the tested form may be a part): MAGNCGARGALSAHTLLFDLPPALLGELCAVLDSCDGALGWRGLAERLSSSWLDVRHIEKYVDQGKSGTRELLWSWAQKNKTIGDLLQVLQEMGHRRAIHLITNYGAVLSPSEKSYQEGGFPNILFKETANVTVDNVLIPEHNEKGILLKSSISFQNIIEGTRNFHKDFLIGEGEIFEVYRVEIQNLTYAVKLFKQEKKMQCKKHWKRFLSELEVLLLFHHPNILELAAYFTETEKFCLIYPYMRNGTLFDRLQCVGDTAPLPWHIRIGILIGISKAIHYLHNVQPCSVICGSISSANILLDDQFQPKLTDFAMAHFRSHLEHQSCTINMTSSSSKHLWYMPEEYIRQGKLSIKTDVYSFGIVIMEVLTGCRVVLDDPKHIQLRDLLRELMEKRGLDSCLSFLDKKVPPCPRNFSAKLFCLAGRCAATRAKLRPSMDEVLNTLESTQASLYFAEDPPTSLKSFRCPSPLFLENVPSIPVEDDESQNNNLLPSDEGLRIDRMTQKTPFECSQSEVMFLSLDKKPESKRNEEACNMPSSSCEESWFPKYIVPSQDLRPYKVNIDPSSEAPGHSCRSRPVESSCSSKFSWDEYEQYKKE

[8] = molecular target: Mitogen-activated protein kinase; ERK1/ERK2 (Homo sapiens) (UniProt P27361+P28482); assay: Inhibition of ERK1/2 in human HCC827 cells assessed as blocking of ERK1/2 pulldown at 1 uM in presence of TL13-68 incubated for 2 hrs by Western blot analysis; assay type: cell-based
Method in brief: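 H1975 or HCC827 cells treated with 1 μM compound or DMSO for 2 h, rinsed twice in cold PBS, and lysed in M-PER with protease/phosphatase inhibitors. Lysate rocked overnight at 4 °C with 1 μM TL13-68, then streptavidin pulldown with five cold washes. Bound kinases detected by Western blot. Two independent experiments.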

[9] = molecular target: Ankyrin repeat and protein kinase domain-containing protein 1 (Homo sapiens) (UniProt Q8NFD2); assay: Binding affinity to wild-type human partial length ANKK1 (M1 to A305 residues) expressed in mammalian expression system assessed as residual binding level at 1 uM by Kinomescan method relative to control
Method in brief: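 KinomeScan, an active site-directed competition binding panel of 468 kinases. The test compound was at 1 μM. The readout is remaining kinase binding as a percentage of the DMSO control. Scores above 35% were treated as weak binding and not listed.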

[10] = molecular target: Platelet-derived growth factor receptor beta (Homo sapiens) (UniProt P09619); assay: Binding affinity to wild-type human partial length PDGFRB (V582 to Y1009 residues) expressed in bacterial expression system assessed as residual binding level at 1 uM by Kinomescan method relative to control
Method in brief: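 Active-site-directed competition binding panel of 468 kinases (KinomeScan), compound at 1 μM. The read-out is kinase remaining bound, given as a percentage of the DMSO control. […]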

[11] = molecular target: cAMP-dependent protein kinase catalytic subunit PRKX (Homo sapiens) (UniProt P51817); assay: Binding affinity to wild-type human partial length PRKX (M1 to F358 residues) expressed in bacterial expression system assessed as residual binding level at 1 uM by Kinomescan method relative to control
cAMP-dependent protein kinase catalytic subunit PRKX (Homo sapiens), sequence (P51817 whole entry, the tested form may be a part): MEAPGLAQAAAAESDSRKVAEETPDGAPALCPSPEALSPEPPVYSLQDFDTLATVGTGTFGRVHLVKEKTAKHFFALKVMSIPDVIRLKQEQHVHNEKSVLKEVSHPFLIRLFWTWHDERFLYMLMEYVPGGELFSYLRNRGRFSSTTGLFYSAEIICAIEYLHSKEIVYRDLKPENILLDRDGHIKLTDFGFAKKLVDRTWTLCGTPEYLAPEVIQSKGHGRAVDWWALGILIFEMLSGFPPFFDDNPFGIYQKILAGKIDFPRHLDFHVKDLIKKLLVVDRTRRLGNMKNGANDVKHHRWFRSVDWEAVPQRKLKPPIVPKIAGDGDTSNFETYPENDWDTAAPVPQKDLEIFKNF

[12] = molecular target: Tyrosine-protein kinase receptor Tie-1 (Homo sapiens) (UniProt P35590); assay: Binding affinity to wild-type human partial length TIE1 (T819 to A1138 residues) expressed in bacterial expression system assessed as residual binding level at 1 uM by Kinomescan method relative to control
Tyrosine-protein kinase receptor Tie-1 (Homo sapiens), sequence (P35590 whole entry, the tested form may be a part): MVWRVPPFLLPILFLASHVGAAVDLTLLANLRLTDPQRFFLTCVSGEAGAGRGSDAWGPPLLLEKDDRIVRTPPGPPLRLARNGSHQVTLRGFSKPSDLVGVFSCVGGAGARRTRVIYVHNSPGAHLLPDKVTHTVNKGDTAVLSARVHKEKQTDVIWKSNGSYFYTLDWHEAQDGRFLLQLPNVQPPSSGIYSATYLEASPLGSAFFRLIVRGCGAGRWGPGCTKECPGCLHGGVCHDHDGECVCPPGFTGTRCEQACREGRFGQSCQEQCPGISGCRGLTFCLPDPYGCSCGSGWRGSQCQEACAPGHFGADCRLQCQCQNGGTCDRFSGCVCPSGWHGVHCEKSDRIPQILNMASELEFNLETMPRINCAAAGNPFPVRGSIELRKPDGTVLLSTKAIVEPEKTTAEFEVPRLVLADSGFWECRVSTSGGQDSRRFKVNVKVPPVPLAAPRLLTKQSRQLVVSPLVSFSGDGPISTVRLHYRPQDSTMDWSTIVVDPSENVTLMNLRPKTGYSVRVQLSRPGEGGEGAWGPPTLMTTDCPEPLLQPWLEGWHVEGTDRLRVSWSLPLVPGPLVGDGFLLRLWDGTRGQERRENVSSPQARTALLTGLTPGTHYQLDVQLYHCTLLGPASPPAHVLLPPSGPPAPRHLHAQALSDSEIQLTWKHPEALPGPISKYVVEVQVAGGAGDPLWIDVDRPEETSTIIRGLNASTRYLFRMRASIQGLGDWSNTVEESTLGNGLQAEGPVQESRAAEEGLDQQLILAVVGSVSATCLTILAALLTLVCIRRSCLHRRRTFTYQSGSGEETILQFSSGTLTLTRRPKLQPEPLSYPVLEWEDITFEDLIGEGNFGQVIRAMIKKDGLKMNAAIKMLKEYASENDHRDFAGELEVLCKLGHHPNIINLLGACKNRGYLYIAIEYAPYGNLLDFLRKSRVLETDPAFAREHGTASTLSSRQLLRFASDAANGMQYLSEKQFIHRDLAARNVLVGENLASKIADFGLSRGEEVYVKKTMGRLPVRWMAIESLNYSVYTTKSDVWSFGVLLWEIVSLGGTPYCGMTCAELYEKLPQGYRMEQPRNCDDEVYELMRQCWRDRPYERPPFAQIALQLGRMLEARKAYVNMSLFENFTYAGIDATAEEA
Method in brief: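 Active site-directed competition binding panel (KinomeScan, 468 kinases). Test compound at 1 μM. Read-out is kinase binding remaining versus DMSO control, expressed as percent of control. Scores above 35% are treated as weak binding.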

[13] = molecular target: Serine/threonine-protein kinase PAK 4 (Homo sapiens) (UniProt O96013); assay: Binding affinity to wild-type human partial length PAK4 (Q144 to R438 residues) expressed in bacterial expression system assessed as residual binding level at 1 uM by Kinomescan method relative to control
[14] = molecular target: Tyrosine-protein kinase ZAP-70 (Homo sapiens) (UniProt P43403); assay: Binding affinity to wild-type human partial length ZAP70 (D20 to G299 residues) expressed in mammalian expression system assessed as residual binding level at 1 uM by Kinomescan method relative to control
[15] = molecular target: Non-receptor tyrosine-protein kinase TYK2 (Homo sapiens) (UniProt P29597); assay: Binding affinity to wild-type human partial length TYK2 JH2 pseudokinase domain (G556 to D888 residues) expressed in mammalian expression system assessed as residual binding level at 1 uM by Kinomescan method relative to control
[16] = molecular target: Dual specificity tyrosine-phosphorylation-regulated kinase 1A (Homo sapiens) (UniProt Q13627); assay: Binding affinity to wild-type human partial length DYRK1A (H129 to S509 residues) expressed in mammalian expression system assessed as residual binding level at 1 uM by Kinomescan method relative to control
[17] = molecular target: Serine/threonine-protein kinase DCLK2 (Homo sapiens) (UniProt Q8N568); assay: Binding affinity to wild-type human partial length DCAMKL2 (K273 to V664 residues) expressed in bacterial expression system assessed as residual binding level at 1 uM by Kinomescan method relative to control
Serine/threonine-protein kinase DCLK2 (Homo sapiens), sequence (Q8N568 whole entry, the tested form may be a part): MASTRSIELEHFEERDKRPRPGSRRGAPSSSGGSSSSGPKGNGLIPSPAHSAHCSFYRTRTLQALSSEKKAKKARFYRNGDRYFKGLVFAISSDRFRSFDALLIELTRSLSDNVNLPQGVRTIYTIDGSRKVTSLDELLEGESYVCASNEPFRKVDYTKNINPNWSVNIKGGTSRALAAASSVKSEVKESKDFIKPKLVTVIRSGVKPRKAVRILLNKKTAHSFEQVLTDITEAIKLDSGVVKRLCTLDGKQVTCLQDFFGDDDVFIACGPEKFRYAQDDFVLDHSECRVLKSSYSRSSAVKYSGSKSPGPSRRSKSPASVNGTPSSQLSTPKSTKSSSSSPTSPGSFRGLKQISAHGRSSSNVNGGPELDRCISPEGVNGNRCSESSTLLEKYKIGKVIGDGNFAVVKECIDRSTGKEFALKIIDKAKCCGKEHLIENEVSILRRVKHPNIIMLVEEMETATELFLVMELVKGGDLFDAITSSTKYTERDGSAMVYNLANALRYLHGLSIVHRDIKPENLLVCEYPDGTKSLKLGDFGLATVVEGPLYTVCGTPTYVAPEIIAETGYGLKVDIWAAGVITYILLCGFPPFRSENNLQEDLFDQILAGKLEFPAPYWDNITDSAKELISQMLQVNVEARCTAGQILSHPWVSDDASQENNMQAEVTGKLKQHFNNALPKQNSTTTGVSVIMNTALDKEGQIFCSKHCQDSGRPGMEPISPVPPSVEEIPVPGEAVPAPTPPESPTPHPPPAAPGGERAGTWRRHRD

[18] = molecular target: Calcium/calmodulin-dependent protein kinase type IV (Homo sapiens) (UniProt Q16566); assay: Binding affinity to wild-type human partial length CAMK4 (A22 to A322 residues) expressed in bacterial expression system assessed as residual binding level at 1 uM by Kinomescan method relative to control
Calcium/calmodulin-dependent protein kinase type IV (Homo sapiens), sequence (Q16566 whole entry, the tested form may be a part): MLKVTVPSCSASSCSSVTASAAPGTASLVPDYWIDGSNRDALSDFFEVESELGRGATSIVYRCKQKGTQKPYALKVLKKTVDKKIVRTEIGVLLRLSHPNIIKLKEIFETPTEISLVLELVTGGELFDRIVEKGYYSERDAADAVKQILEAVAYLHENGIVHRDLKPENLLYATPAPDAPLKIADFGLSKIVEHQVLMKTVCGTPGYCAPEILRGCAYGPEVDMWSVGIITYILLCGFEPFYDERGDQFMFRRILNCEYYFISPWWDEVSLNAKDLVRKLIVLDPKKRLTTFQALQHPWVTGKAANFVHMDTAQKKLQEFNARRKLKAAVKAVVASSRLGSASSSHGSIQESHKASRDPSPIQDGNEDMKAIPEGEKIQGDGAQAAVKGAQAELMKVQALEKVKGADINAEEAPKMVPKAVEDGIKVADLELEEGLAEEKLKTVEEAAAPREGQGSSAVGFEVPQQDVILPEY

C=CC(=O)Nc1ccccc1Nc1nc(Nc2ccc(N3CCN(C)CC3)cc2)ncc1C(=O)Nc1c(C)cccc1Cl
Activity [1]: 100%
Activity [2]: 67%
Activity [3]: 100%
Activity [4]: 100%
Emax (HCC827): -0.6
Activity [5]: 100%
Activity [6]: 80%
Activity [7]: 100%
inhibition [8]: inactive
Activity [9]: 98%
Activity [10]: 29%
Activity [11]: 100%
Activity [12]: 83%
Activity [13]: 100%
Activity [14]: 100%
Activity [15]: 100%
Activity [16]: 100%
Activity [17]: 100%
Activity [18]: 100%
